The target in series [1] is T1, Estrogen receptor (Rattus norvegicus) (UniProt P06211).
T1 sequence (whole entry): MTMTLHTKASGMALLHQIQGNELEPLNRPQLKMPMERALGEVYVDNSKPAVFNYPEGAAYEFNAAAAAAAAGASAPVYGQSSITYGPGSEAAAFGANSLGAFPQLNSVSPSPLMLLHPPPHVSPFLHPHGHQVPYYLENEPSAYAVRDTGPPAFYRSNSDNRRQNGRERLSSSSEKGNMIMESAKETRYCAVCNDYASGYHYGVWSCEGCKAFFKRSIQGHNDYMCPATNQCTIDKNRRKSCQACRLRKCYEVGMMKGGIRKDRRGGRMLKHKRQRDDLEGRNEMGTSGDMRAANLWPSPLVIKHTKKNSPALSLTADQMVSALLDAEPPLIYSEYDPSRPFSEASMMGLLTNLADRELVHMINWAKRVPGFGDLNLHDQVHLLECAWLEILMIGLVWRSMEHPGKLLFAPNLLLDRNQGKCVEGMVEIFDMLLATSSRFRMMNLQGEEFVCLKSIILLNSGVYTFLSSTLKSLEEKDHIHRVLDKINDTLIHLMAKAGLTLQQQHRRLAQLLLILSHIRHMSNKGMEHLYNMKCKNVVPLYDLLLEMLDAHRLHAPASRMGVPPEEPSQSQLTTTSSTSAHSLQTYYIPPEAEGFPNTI
Kind of series: Displacement of [3H]-estradiol from estrogen receptor in rat uterine cytosol at 10^-4 to 10^-10 M after 16 hrs relative to estradiol. To be noted: Uterus. For orientation: Displacement assays read how much labelled ligand stays bound in the presence of the test substance.

A further series relates to Serum. Kind of series: Drug metabolism in rat serum assessed as metabolite level at 25 ug, sc after 1 hr by TLC analysis. Type of series: ADME, organism-based. To be noted: in vivo. An outline of the steps: (§1)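 Immature rats given tritiated antiestrogen, 25 μg sc per rat. At 1 and 13 h, serum was prepared and extracted with ethyl acetate. Uteri were homogenized, the nuclear pellet washed three times, then extracted with ethanol. Extracts were concentrated, run on silica gel TLC in anesthetic ether–ethanol (98:2), and radioactivity counted by liquid scintillation.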

Series [2] can be described thus: Drug metabolism in rat uterine nuclear fraction assessed as (5R,6S)-5-(4-hydroxyphenyl)-6-phenyl-5,6,7,8-tetrahydronaphthalen-2-ol level at 25 ug, sc after 18 hrs by TLC analysis. To be noted: in vivo. Type of series: ADME, organism-based.
A short description of series [3]: Drug uptake in rat estrogen receptor expressing uterine at 25 ug, sc after 13 hrs by high salt sucrose density gradient analysis in presence of unlabeled estradiol. Particulars: in vivo. Type of series: ADME, organism-based, Uterus. An outline of the steps: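 Rats pretreated 1 h in vivo with 5 μg unlabeled estradiol or saline vehicle, then given 25 μg tritiated antiestrogen sc. Uteri excised; washed 800g nuclear pellet extracted 1 h at 0 °C with buffer containing 0.4 M KCl. Extract charcoal-dextran treated, ¹⁴C ovalbumin and γ-globulin markers added. High-salt sucrose gradients spun 17 h, 4 °C, 270000g; 5S binding read.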

Series [4] is described as follows: Drug metabolism in rat uterine nuclear fraction assessed as 1-[p-(2,3-Dihydroxyphenyl)phenyl]-2-phenyl-6-methoxy-1,2,3,4-tetrahydronaphthalene level at 25 ug, sc after 18 hrs by TLC analysis. Particulars: in vivo. It counts as ADME, organism-based.
A short description of series [5]: Drug metabolism in rat uterine nuclear fraction assessed as 1-(p-Hydroxyphenyl)-2-phenyl-6-methoxy-1,2,3,4-tetrahydronaphthalene level at 25 ug, sc after 18 hrs by TLC analysis. To be noted: in vivo. Type of series: ADME, organism-based.
Series [6] can be described thus: Drug metabolism in rat uterine nuclear fraction assessed as metabolite level at 25 ug, sc after 13 hrs by TLC analysis. Type of series: ADME, organism-based. Particulars: in vivo. The procedure, abridged: as §1
A short description of series [7]: Drug metabolism in rat uterine nuclear fraction assessed as metabolite level at 25 ug, sc after 1 hr by TLC analysis. Type of series: ADME, organism-based. Particulars: in vivo. An outline of the steps:
as §1

Series [8] in a line: Drug metabolism in rat uterine nuclear fraction assessed as 3-(4-((1R,2S)-6-hydroxy-2-phenyl-1,2,3,4-tetrahydronaphthalen-1-yl)phenoxy)propane-1,2-diol level at 25 ug, sc after 18 hrs by TLC analysis. Type of series: ADME, organism-based. Particulars: in vivo.

`COc1ccc2c(c1)CC[C@@H]1[C@@H]2CC[C@]2(C)[C@@H](O)CC[C@@H]12`: in series [1], the RBA worked out at 3.
As for `COc1ccc2c(c1)CC[C@H](c1ccccc1)[C@@H]2c1ccc(OCC(O)CO)cc1` (mixture of isomers), the Drug metabolism result (in the series with Serum; in series [2]; in series [3]; in [4]; in series [5]; in series [6]) was “metabolite_detected” each time. Moreover, the Drug metabolism entry in series [7] and in series [8] was “metabolite_detected” each time. The same molecule registered an RBA in series [1] of 0.1.
In the case of `Oc1ccc([C@@H]2c3ccc(O)cc3CC[C@@H]2c2ccccc2)cc1`, the RBA in series [1] was found to be 29.8.
Same read-out and setting: for `CC[C@H](c1ccc(O)cc1)[C@@H](CC)c1ccc(OCC(O)CO)cc1` (relative stereo) the value was 6.9; for `CC[C@H](c1ccc(O)cc1)[C@@H](CC)c1ccc(O)cc1`, 300; for `OCC(O)COc1ccc([C@@H]2c3ccc(O)cc3CC[C@@H]2c2ccccc2)cc1` (stereo partly specified), 39.1.
As for `COc1ccc2c(c1)CC[C@H](c1ccccc1)[C@@H]2c1ccc(O)cc1`, in series [1], the RBA was 0.24.
Take `CC[C@H](c1ccc(O)cc1)[C@@H](CC)c1ccc(OC)cc1` (relative stereo): the RBA in series [1] came out at 19.3.

The values above are taken from ChEMBL document CHEMBL3244378, “Antiestrogens and antiestrogen metabolites: preparation of tritium-labeled (+/-)-cis-3-[p-(1,2,3,4-tetrahydro-6-methoxy-2-phenyl-1-naphthyl)phenoxyl]-1,2-propanediol (U-23469) and characterization and synthesis of a biologically important metabolite” (J Med Chem, 1979).
